These results are taken from ChEMBL document CHEMBL3580560, “Isolation, Structural Modification, and HIV Inhibition of Pentacyclic Lupane-Type Triterpenoids from Cassine xylocarpa and Maytenus cuzcoina” (J Nat Prod, 2015).

The test system of series [1] is Human immunodeficiency virus 1. The experiment in a line: Antiviral activity against HIV1 NL4.3-Ren infected in human MT2 cells assessed as inhibition of viral growth at 10 uM measured 48 hrs post infection by luminometry. It is filed as functional. The note with it: Human immunodeficiency virus 1, NL4.3-Ren, MT2, 48 h.
For series [2], the system named is Human immunodeficiency virus 1. The series is described as follows: Antiviral activity against HIV1 NL4.3-Ren infected in human MT2 cells assessed as inhibition of viral growth measured 48 hrs post infection by luminometry. It is filed as functional, organism-based. The note with it: Human immunodeficiency virus 1, NL4.3-Ren, MT2, 48 h. The procedure, abridged:
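MT-2 cells infected with X4-tropic HIV-1 NL4.3-Ren supernatant produced in 293T cells. Fivefold serial dilutions from 100 to 0.032 μM were tested. At 48 h postinfection, cells were lysed and Renilla luciferase RLU were measured. IC50 was fitted from the dose–response curve; values are the mean of at least three independent experiments.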

The nature of series [3]: Selectivity index, ratio of CC50 for mock-infected human MT2 cells to IC50 for HIV1 NL4.3-Ren infected in human MT2 cells. The class given is functional.
Series [4] can be described thus: Cytotoxicity against mock-infected human MT2 cells assessed as reduction in cell viability incubated for 48 hrs by cell-titer Glo assay. The class given is cell-based. The procedure, abridged:
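Uninfected MT-2 cells received RPMI medium instead of viral supernatant and were treated in parallel with the same fivefold dilutions (100–0.032 μM). […] Values are the mean of at least three independent experiments.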

A word on the inhibition: it is how much of the control response was suppressed. On to `CC(=O)OC[C@]12CC[C@@H]([C@]3(C)CO3)[C@@H]1[C@H]1CC[C@@H]3[C@@]4(C)CC[C@H](O)C(C)(C)[C@@H]4CC[C@@]3(C)[C@]1(C)CC2`, for which, in series [1], the inhibition at 10 µM was less than 50%. Regarding `C=C(C)[C@@H]1CC[C@]2(CO)CC[C@]3(C)[C@H](C[C@@H](O)[C@@H]4[C@@]5(C)CCC(=O)C(C)(C)[C@@H]5CC[C@]43C)[C@@H]12`, in series [1], the inhibition at 10 µM is less than 50%. The same measure, in the same setting: for `C=C(C)[C@@H]1CC[C@]2(C)CC[C@]3(C)[C@@H](C[C@@H](O)[C@@H]4[C@@]5(C)CCC(=O)C(C)(C)[C@@H]5CC[C@]43C)[C@@H]12` [RIGIDENOL] the value was less than 50%; for `CC(C)[C@@H]1CC[C@]2(C)CC[C@]3(C)[C@@H](CC[C@@H]4[C@@]5(C)CC[C@H](OC(=O)/C=C/c6ccc(O)c(O)c6)C(C)(C)[C@@H]5CC[C@]43C)[C@@H]12`, less than 50%; for `C=C(C)[C@@H]1CC[C@]2(C)CC[C@]3(C)[C@H](CC[C@@H]4[C@@]5(C)[C@H](O)C[C@H](O)C(C)(C)[C@@H]5CC[C@]43C)[C@@H]12`, less than 50%.

Take `C=C(COC(C)=O)[C@@H]1CC[C@]2(C)CC[C@]3(C)[C@H](CC[C@@H]4[C@@]5(C)CC[C@H](OC(C)=O)C(C)(C)[C@@H]5CC[C@]43C)[C@@H]12`: in series [1], the inhibition at 10 µM was less than 50%. Same read-out and setting: for `C=C(C)[C@@H]1CC[C@]2(C)CC[C@]3(C)[C@@H](CC[C@@H]4[C@@]5(C)C=CC(=O)C(C)(C)[C@@H]5CC[C@]43C)[C@@H]12` [GLOCHIDONE] the value was less than 50%; for `C=C(C)[C@@H]1CC[C@]2(COS(=O)(=O)c3ccc(C)cc3)CC[C@]3(C)[C@H](CC[C@@H]4[C@@]5(C)CC[C@H](O)C(C)(C)[C@@H]5CC[C@]43C)[C@@H]12`, less than 50%.

The IC50 is the concentration at which inhibition is half-maximal. By CC50 is commonly meant the concentration at which the toxic effect on the cells reaches its halfway point. In the case of `C=C(C)[C@@H]1CC[C@]2(C(=O)O)CC[C@]3(C)[C@H](CC[C@@H]4[C@@]5(C)CC[C@H](OC(=O)CC(C)(C)C(=O)O)C(C)(C)[C@@H]5CC[C@]43C)[C@@H]12` [BEVIRIMAT], the IC50 in series [2] was determined as 0.01 µM. In addition, in series [1], the inhibition at 10 µM was more than 50%. Moreover, in series [3], the “Ratio CC50/IC50” value is reported as more than 1000. For the same molecule, the CC50 at 48 h in series [4] is more than 10 µM. As for `C=C(CO)[C@@H]1CC[C@]2(C)CC[C@]3(C)[C@H](CC[C@@H]4[C@@]5(C)CCC(=O)C(C)(C)[C@@H]5CC[C@]43C)[C@@H]12`, in series [1], the inhibition at 10 µM was less than 50%.

For the molecule `C=C(C)[C@@H]1CC[C@]2(C)CC[C@]3(C)[C@@H](CC[C@@H]4[C@@]5(C)[C@@H](O)C[C@H](O)C(C)(C)[C@@H]5CC[C@]43C)[C@@H]12` [GLOCHIDIOL], the IC50 in series [2] worked out at 13.9 µM. Further, in series [1], the inhibition at 10 µM is more than 50%. The “Ratio CC50/IC50” value in series [3] is 1.4. Besides, the CC50 at 48 h in series [4] is 20 µM. For `C=C(CCl)[C@@H]1CC[C@]2(C)CC[C@]3(C)[C@H](C[C@@H](OC(C)=O)[C@@H]4[C@@]5(C)CCC(=O)C(C)(C)[C@@H]5CC[C@]43C)[C@@H]12`, the inhibition at 10 µM in series [1] is less than 50%. Consider `C=C(CCl)[C@@H]1CC[C@]2(C)CC[C@]3(C)[C@H](C[C@@H](OC(C)=O)[C@@H]4[C@@]5(C)C=CC(=O)C(C)(C)[C@@H]5CC[C@]43C)[C@@H]12`, for which the inhibition at 10 µM in series [1] was less than 50%. With `C=C(C)[C@@H]1CC[C@]2(C)CC[C@]3(C)[C@H](C[C@@H](OC(C)=O)[C@@H]4[C@@]5(C)CCC(=O)C(C)(C)[C@@H]5CC[C@]43C)[C@@H]12`, the inhibition at 10 µM in series [1] was less than 50%. Still for that read-out and setting: for `C=C(C)[C@@H]1CC[C@]2(COC(=O)C(C)(C)C)CC[C@]3(C)[C@H](CC[C@@H]4[C@@]5(C)CC[C@H](O)C(C)(C)[C@@H]5CC[C@]43C)[C@@H]12` the value was less than 50%.

Regarding `C=C(C)[C@@H]1CC[C@]2(CO)CC[C@]3(C)[C@H](CC[C@@H]4[C@@]5(C)[C@H](O)C[C@@H](O)C(C)(C)[C@@H]5CC[C@]43C)[C@@H]12`, in series [1], the inhibition at 10 µM was less than 50%.

`C=C(C)[C@@H]1CC[C@]2(C)CC[C@]3(C)[C@H](C[C@@H](O)[C@@H]4[C@@]5(C)C=CC(=O)C(C)(C)[C@@H]5CC[C@]43C)[C@@H]12`: the IC50 in series [2] worked out at 8.7 µM. The inhibition at 10 µM in series [1] was more than 50%. Moreover, the “Ratio CC50/IC50” value in series [3] worked out at 6.9. For the same molecule, the cytotoxic concentration (CC50) at 48 h in series [4] was determined as 60.4 µM. As for `C=C(C)[C@@H]1CC[C@]2(CO)CC[C@]3(C)[C@H](CC[C@@H]4[C@@]5(C)CCC(=O)C(C)(C)[C@@H]5CC[C@]43C)[C@@H]12` [BETULONE], the IC50 in series [2] is 4.1 µM. For the same molecule, the inhibition at 10 µM in series [1] was more than 50%. In addition, the “Ratio CC50/IC50” value in series [3] is reported as more than 24.5. For the same molecule, the cytotoxic concentration (CC50) at 48 h in series [4] is more than 100 µM. Consider `CC(C)(O)[C@@H]1CC[C@]2(C)CC[C@]3(C)[C@H](CC[C@@H]4[C@@]5(C)CC[C@H](O)C(C)(C)[C@@H]5[C@H](O)C[C@]43C)[C@@H]12`, for which the inhibition at 10 µM in series [1] is less than 50%. Still for that read-out and setting: then `C=C(C)[C@@H]1CC[C@]2(COC(=O)c3cccc4ccccc34)CC[C@]3(C)[C@H](CC[C@@H]4[C@@]5(C)CC[C@H](OC(=O)c6cccc7ccccc67)C(C)(C)[C@@H]5CC[C@]43C)[C@@H]12`, with less than 50%; and `C=C(C)[C@@H]1CC[C@]2(COC(C)=O)CC[C@]3(C)[C@H](CC[C@@H]4[C@@]5(C)CC[C@H](O)C(C)(C)[C@@H]5CC[C@]43C)[C@@H]12`, with less than 50%. Same read-out and setting: for `C=C(C)[C@@H]1CC[C@]2(COC(=O)c3cccc4ccccc34)CC[C@]3(C)[C@H](CC[C@@H]4[C@@]5(C)CC[C@H](O)C(C)(C)[C@@H]5CC[C@]43C)[C@@H]12` the value was less than 50%; for `C=C(CO)[C@@H]1CC[C@]2(C)CC[C@]3(C)[C@H](CC[C@@H]4[C@@]5(C)CC[C@H](O)C(C)(C)[C@@H]5CC[C@]43C)[C@@H]12`, less than 50%; for `C=C(C)[C@@H]1CC[C@]2(COC(=O)CCCCCCC)CC[C@]3(C)[C@H](CC[C@@H]4[C@@]5(C)CC[C@H](OC(=O)CCCCCCC)C(C)(C)[C@@H]5CC[C@]43C)[C@@H]12`, less than 50%. Still for that read-out and setting: for `C=C(C)[C@@H]1CC[C@]2(COC(C)=O)CC[C@]3(C)[C@H](CC[C@@H]4[C@@]5(C)CC[C@H](OC(C)=O)C(C)(C)[C@@H]5CC[C@]43C)[C@@H]12` [BETULIN DIACETATE] the value was less than 50%; for `C=C(C)[C@@H]1CC[C@]2(CO)CC[C@]3(C)[C@H](CC[C@@H]4[C@@]5(C)CC[C@H](OC(=O)/C=C/c6ccc(O)c(O)c6)C(C)(C)[C@@H]5CC[C@]43C)[C@@H]12`, less than 50%; for `C=C(C)[C@@H]1CC[C@]2(C)CC[C@]3(C)[C@H](CC[C@@H]4[C@@]5(C)CC[C@H](O)C(C)(C)[C@@H]5CC[C@]43C)[C@@H]12` [LUPEOL], less than 50%.

For the molecule `C=C(C)[C@@H]1CC[C@]2(CO)CC[C@]3(C)[C@H](CC[C@@H]4[C@@]5(C)CC[C@H](O)C(C)(C)[C@@H]5CC[C@]43C)[C@@H]12` [BETULIN], in series [1], the inhibition at 10 µM was less than 50%. The same measure, in the same setting: then `C=C(C)[C@@H]1CC[C@]2(C)CC[C@]3(C)[C@H](CC[C@@H]4[C@@]5(C)CC(Br)C(=O)C(C)(C)[C@@H]5CC[C@]43C)[C@@H]12` (stereo partly specified), with less than 50%; and `C=C(C)[C@@H]1CC[C@]2(COC(=O)c3ccc(Br)cc3)CC[C@]3(C)[C@H](CC[C@@H]4[C@@]5(C)CC[C@H](O)C(C)(C)[C@@H]5CC[C@]43C)[C@@H]12`, with less than 50%. Consider `C=C(C)[C@@H]1CC[C@]2(CO[Si](C)(C)C(C)(C)C)CC[C@]3(C)[C@H](CC[C@@H]4[C@@]5(C)CC[C@H](O)C(C)(C)[C@@H]5CC[C@]43C)[C@@H]12`, for which the inhibition at 10 µM in series [1] was less than 50%. As to `C=C(C)[C@@H]1CC[C@]2(C)CC[C@]3(C)[C@H](C[C@@H](O)[C@@H]4[C@@]5(C)CC[C@@H](O)C(C)(C)[C@@H]5CC[C@]43C)[C@@H]12`, the inhibition at 10 µM in series [1] was less than 50%. On to `C=C(C)[C@@H]1CC[C@]2(COC(=O)CCCCCCC)CC[C@]3(C)[C@H](CC[C@@H]4[C@@]5(C)CC[C@H](O)C(C)(C)[C@@H]5CC[C@]43C)[C@@H]12`, for which the inhibition at 10 µM in series [1] is less than 50%. Still for that read-out and setting: for `C=C(C)[C@@H]1CC[C@]2(COC(=O)c3ccccc3)CC[C@]3(C)[C@H](CC[C@@H]4[C@@]5(C)CC[C@H](O)C(C)(C)[C@@H]5CC[C@]43C)[C@@H]12` the value was less than 50%.

Take `C=C(C(=O)O)[C@@H]1CC[C@]2(C)CC[C@]3(C)[C@H](CC[C@@H]4[C@@]5(C)CCC(=O)C(C)(C)[C@@H]5CC[C@]43C)[C@@H]12`: the IC50 in series [2] came to 100 µM. Moreover, the inhibition at 10 µM in series [1] was more than 50%. For the same molecule, the CC50 at 48 h in series [4] is more than 100 µM. On to `C=C(C)[C@@H]1CC[C@]2(C)CC[C@]3(C)[C@H](CC[C@@H]4[C@@]5(C)CCC(=O)C(C)(C)[C@@H]5CC[C@]43C)[C@@H]12` [LUPENONE], for which the inhibition at 10 µM in series [1] is less than 50%. The same measure, in the same setting: then `CC(=O)OC[C@]12CC[C@@H](C(C)(O)CO)[C@@H]1[C@H]1CC[C@@H]3[C@@]4(C)CC[C@H](O)C(C)(C)[C@@H]4CC[C@@]3(C)[C@]1(C)CC2` (stereo partly specified), with less than 50%.
